Data on eight compounds can be found in publication PMC10558795 (Redox Biology, 2023).

Structures can show the parent of a compound that is named as a salt. Where two headings read alike, the source gives them in different places. Some results are limits rather than exact numbers.

As a reminder, the Cmax is the highest concentration seen after dosing.

Series [1] deals with KYSE70 cells. The series can be described thus: High-content cytotoxicity screen. The class given is cell-based, human. The method, boiled down:
(§1)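 Cells were seeded at 1200/well in 384-well plates and cultured overnight. Test compound was added at […] serial dilution from 10 µM, in triplicate, for 3 days. Controls were 0.1% DMSO (negative), 30 µM benzethonium chloride and 0.1% Triton X-100 added just before staining (positive). Cells were stained with 0.5 µg/ml Hoechst and 100 nM YOYO1, four 4× images per well. Normalized total-cell and dead-cell percentages were fitted for IC₅₀.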

For series [2], the system named is KYSE180 cells. The series can be described thus: High-content cytotoxicity screen. The class given is cell-based, human. The method, boiled down:
as §1

The test system of series [3] is NRF2 activity (NQO1-YFP signal, CDDO-activated). The experiment in a line: High-throughput screen and dose response: NRF2 activity. The class given is cell-based, human. The gist of the method: (§2)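 NQO1-YFP H1299 reporter cells (YFP in NQO1 intron 1, constitutive mCherry) were seeded 1000/well in 384-well plates and cultured overnight. Primary screen: 1 μM compound in 0.1% DMSO, one well each, with CDDO 200 nM and 0.1% DMSO controls. Retests used 10-point serial dilutions from 10 µM in triplicate, with brusatol control. Imaged at 0, 24, 48, 64 h (YFP = NRF2 activity, mCherry = viability); IC₅₀ by curve fit.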

Series [4] has as its system NQO1-YFP H1299 cells. The series can be described thus: Cell viability. It is filed as cell-based, human. The method, boiled down:
as §2

For series [5], the system named is NRF2 and NQO1 expression in NRF2^Mut-KYSE70 cells. The experiment in a line: Western blotting of NRF2 and NQO1 expression in KYSE70 cells. It is filed as cell-based, human. The gist of the method:
(§3)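 Nuclear and cytosolic fractions prepared with an extraction kit, or whole-cell lysates in RIPA buffer. Proteins separated by SDS-PAGE, transferred to nitrocellulose, blocked and probed with primary antibody overnight at 4 °C. Chemiluminescence detected on film and quantified by densitometry; band data as mean ± SD, Student's t-test.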
For orientation: A western blot detects proteins with antibodies after separation by electrophoresis.

In series [6] the test system is NRF2 expression in NRF2^WT-KYSE450 cells. The series can be described thus: NRF2 expression in KYSE450 cells. The class given is cell-based, human. The gist of the method:
as §3

For series [7] the following is noted: 90 mg/m^2, intravenous injection, cited from earlier work.
In series [8] the test system is NFE2L2 mRNA and NRF2 target genes. The series can be described thus: qPCR of NFE2L2 mRNA and NRF2 target genes. It is filed as cell-based, human. The method, boiled down: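 Gene expression quantified by real-time PCR using gene-specific primers and TaqMan probes on a 96-well real-time PCR system.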
The test system of series [9] is NRF2 and NQO1 expression in NRF2^Mut-KYSE180 cells. The series can be described thus: Western blotting of NRF2 and NQO1 expression in KYSE180 cells. It is filed as cell-based, human. The gist of the method: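 NRF2-mutant KYSE180 cells (37 °C, 5% CO₂) treated with test compound; nuclear and cytosolic fractions prepared with a nuclear extraction kit. Proteins separated by SDS-PAGE onto nitrocellulose, primary antibody overnight at 4 °C, chemiluminescence on film. Bands quantified by densitometry, mean ± SD, Student's t-test.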

Series [10] concerns ABCG2 and TOP2A expression. The experiment in a line: ABCG2 and TOP2A expression in KYSE70 cells. The class given is cell-based, human.
Series [11] deals with NRF2 (NRF2^WT-KYSE450) (Homo sapiens, UniProt Q16236). The experiment in a line: CHX chase analysis of NRF2 half-life in KYSE450 cells. Conditions: PYR 10 μM, MIT 20 nM. It is filed as cell-based. The method, boiled down:
(§4)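 Cells were grown in RPMI1640 GlutaMAX with 10% FBS and 1% penicillin/streptomycin at 37 °C, 5% CO₂. They were pre-incubated 4 h with test compound, then given 200 μg/ml cycloheximide to block protein synthesis. Cells were harvested at set time points after cycloheximide. Total lysates were run on SDS-PAGE and blotted for NRF2 and GAPDH, and band densities were used to calculate NRF2 half-life.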

The target in series [12] is NRF2 (NRF2^Mut-KYSE180) (Homo sapiens, UniProt Q16236, D77V). The experiment in a line: CHX chase analysis of NRF2 half-life in KYSE180 cells. The class given is cell-based. As to conditions: PYR 10 μM, MIT 20 nM. The method, boiled down: as §4
NRF2 (NRF2^Mut-KYSE180), sequence (Q16236 whole entry D77V): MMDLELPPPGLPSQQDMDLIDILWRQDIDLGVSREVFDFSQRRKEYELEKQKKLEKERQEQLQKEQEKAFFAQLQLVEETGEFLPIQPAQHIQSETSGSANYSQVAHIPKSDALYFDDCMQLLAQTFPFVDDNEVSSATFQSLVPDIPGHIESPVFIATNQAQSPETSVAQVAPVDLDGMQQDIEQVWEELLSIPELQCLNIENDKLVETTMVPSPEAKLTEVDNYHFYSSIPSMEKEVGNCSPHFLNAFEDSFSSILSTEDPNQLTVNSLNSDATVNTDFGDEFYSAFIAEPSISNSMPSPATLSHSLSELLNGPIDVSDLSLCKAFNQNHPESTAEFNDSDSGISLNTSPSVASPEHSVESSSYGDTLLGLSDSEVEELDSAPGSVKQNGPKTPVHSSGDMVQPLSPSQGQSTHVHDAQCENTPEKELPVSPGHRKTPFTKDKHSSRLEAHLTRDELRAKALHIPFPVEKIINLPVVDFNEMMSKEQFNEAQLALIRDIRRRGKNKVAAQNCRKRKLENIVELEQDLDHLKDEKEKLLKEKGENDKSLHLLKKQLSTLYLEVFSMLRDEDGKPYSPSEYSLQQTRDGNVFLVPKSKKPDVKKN
In series [13] the test system is global translation. The series can be described thus: Protein synthesis assay. The class given is cell-based, human. Conditions: KYSE70; PYR 10 μM, MIT 20 nM; CHX positive control. The method, boiled down:
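KYSE70 cells (37 °C, 5% CO₂) seeded at 2000 cells/well in 96-well plates; exposed to test compound or cycloheximide (positive control) in triplicate. Global translation measured with a commercial protein synthesis assay kit per manufacturer's protocol; cells imaged on a high-content imager.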

The subject of series [14] is human NRF2 target genes in KYSE70 cells. The experiment in a line: RNAseq of KYSE70 cells. It is filed as cell-based. Conditions: PYR 10 μM for 72 h, MIT 20 nM for 72 h. The method, boiled down:
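Total RNA from treated and control cells made into Illumina libraries and sequenced (150 bp). Reads aligned to hg38 with RefSeq annotation and counted per gene; DEGs called by fold-change cut-off and corrected p-values. Gene set enrichment analysis performed; overall NRF2 target-gene mRNA level calculated on natural log scale.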

Series [15] deals with NRF2-ARE binding (Homo sapiens, UniProt Q16236, W24C). The series can be described thus: ELISA-based TransAM NRF2-ARE binding assay with KYSE70 nuclear extracts. The method, boiled down: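 TransAM ELISA: nuclear extract from untreated KYSE70 cells (20 μg/well) added to wells containing ARE oligonucleotide. Test compound, competitor or mutated competitor added, then 1 h incubation with mild agitation and washing. Anti-NRF2 antibody 1 h, then HRP-conjugated secondary antibody and substrate; A450nm read.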
NRF2-ARE binding, sequence (Q16236 whole entry W24C): as the sequence (Q16236 whole entry D77V) above, with W24C, V77D counted along it
Background: ELISA stands for enzyme-linked immunosorbent assay.

[16] abbreviates: read-out: Cell death (IC50), KYSE70, 3 days.
The mark [17] stands for this setting: read-out: Cell proliferation (IC50), KYSE70, 3 days.
The mark [18] stands for this setting: read-out: Cell death (IC50), KYSE180, 3 days.
Where [19] appears, read: read-out: Cell proliferation (IC50), KYSE180, 3 days.
Where [20] appears, read: read-out: NRF2 inhibition (IC50), H1299-NQO1-YFP cells, CDDO-activated YFP signal.
The mark [21] stands for this setting: read-out: Cell viability (IC50), H1299-NQO1-YFP cells.
Setting [22] is: Homo sapiens, KYSE-70, 72 h, read-out: Cell proliferation (IC50, μM).
The mark [23] stands for this setting: Homo sapiens, KYSE-180, 72 h, read-out: Cell proliferation (IC50, μM).
Where [24] appears, read: Homo sapiens, NCI-H1299, read-out: NRF2 inhibition (IC50, μM).
Setting [25] is: Homo sapiens, NCI-H1299, read-out: Cell viability (IC50, μM).
The mark [26] stands for this setting: Homo sapiens, KYSE-70, 72 h, read-out: Cell death (IC50, μM).

NRF2 (NRF2^WT-KYSE450), sequence (Q16236 whole entry): as the sequence (Q16236 whole entry D77V) above, with V77D counted along it

In the case of `CC(C)NC[C@H](O)c1ccc(O)c(O)c1` [Isoproterenol bitratrate], the IC50 in [1] (setting [16]) was greater than 10 µM; in series [1] (setting [17]), 4.9 µM; in series [2] (setting [18]), greater than 10 µM; in series [2] (setting [19]) it was greater than 10 µM; in [3] (setting [20]), 0.43 µM; in series [4] (setting [21]), greater than 10 µM.

Regarding `CCC(NC(C)C)C(O)c1ccc(O)c(O)c1` (stereo not shown) [Isoetharine mesylate], the IC50 was greater than 10 µM in series [1] (setting [22]), greater than 10 µM in [2] (setting [23]), 0.49 µM in [3] (setting [24]) and greater than 10 µM in series [4] (setting [25]).

Take `CCOc1ccc2c(c1)C(C)=CC(C)(C)N2` [Ethoxyquin]: the IC50 in series [1] (setting [22]) was greater than 10 µM; in [2] (setting [23]), greater than 10 µM; in [3] (setting [24]) it was 0.29 µM; in [4] (setting [25]) it was greater than 10 µM.

On to `CC(C)NCC(O)c1ccc(O)c(O)c1` (stereo not shown) [Isoproterenol hydrochloride], for which the IC50 in series [1] (setting [26]) is greater than 10 µM; in series [1] (setting [22]), 5.2 µM; in series [2] (setting [23]), greater than 10 µM; in [3] (setting [24]), 0.84 µM; in series [4] (setting [25]) it was greater than 10 µM.

In the case of `CN(Cc1cnc2nc(N)nc(N)c2n1)c1ccc(C(=O)N[C@@H](CCC(=O)O)C(=O)O)cc1` [MTX, methotrexate], the NRF2 expression entry in [5] (NRF2^Mut-KYSE70 cells) and in series [6] was “significantly inhibited NRF2 expression” throughout.

Turning to `O=C1c2c(O)ccc(O)c2C(=O)c2c(NCCNCCO)ccc(NCCNCCO)c21` [MIT, mitoxantrone dihydrochloride], the “Cmax in the plasma” value in [7] was 6430 ± 2430 ng/mL. Besides, the highest concentration (Cmax) in series [7] (read-out: Cmax in the plasma) is 12.4 ± 4.7 µM. In addition, the IC50 was 0.00324 µM in [1] (setting [26]); 0.00584 µM in series [1] (setting [22]); 0.00522 µM in series [2] (Homo sapiens, KYSE-180, 72 h, read-out: Cell death (IC50, μM)); 0.00457 µM in [2] (setting [23]); 0.035 µM in series [3] (setting [24]); greater than 10 µM in series [4] (setting [25]). For the same compound, in series [8], the “NFE2L2 mRNA and NRF2 target genes (AKR1B10, AKR1C2, AKR1C3, PGD, SLC7A11, TKT) by qPCR” value was “downregulation”. Also, the “Expression of nuclear NRF2 and cytoplasmic NQO1” value in series [9] is “inhibited the expression of nuclear NRF2 and cytoplasmic NQO1 in a dose- and time-dependent manner”; in series [5] (KYSE70 cells) it was “inhibited the expression of nuclear NRF2 and cytoplasmic NQO1 in a dose- and time-dependent manner”. Further, the “ABCG2 and TOP2A expression” value in [10] is reported as “increased”. The “Effect on NRF2 half-life” value in series [11] is reported as “not changed”; in series [12], “shortened NRF2 half-life”. Further, the Global translation result in series [13] is “Neither PYR (10 μM) nor MIT (20 nM) inhibited global translation”. Further, the “Overall mRNA expression level of human NRF2 target genes” value in series [14] is on record as “significantly reduced”. The NRF2-ARE binding activity entry in series [15] is on record as “did not observe any changes”.

Turning to `Nc1nc(N)c2nc(-c3ccccc3)c(N)nc2n1` [Triamterene], the IC50 is greater than 10 µM in series [1] (setting [26]); 7.7 µM in series [1] (setting [22]); greater than 10 µM in series [2] (setting [23]); 0.72 µM in series [3] (setting [24]); 3.7 µM in [4] (setting [25]).

As to `CN1CC[C@@]2(C)c3cc(O)ccc3N(C)[C@@H]12` [Eseroline fumarate], the IC50 in series [1] (setting [16]) was greater than 10 µM; in series [1] (setting [17]), 10 µM; in series [2] (setting [18]), greater than 10 µM; in series [2] (setting [19]), greater than 10 µM; in [3] (setting [20]) it was 0.26 µM; in [4] (setting [21]), greater than 10 µM.
